Measured values pooled from the literature.
Each line is one published result; the experiments were not run side by side.
CHRM1: Muscarinic acetylcholine receptor M1 (CHRM1, Homo sapiens, UniProt P11229)
MDM2: E3 ubiquitin-protein ligase Mdm2 (MDM2, Homo sapiens, UniProt Q00987)
CYP3A4: Cytochrome P450 3A4 (CYP3A4, Homo sapiens, UniProt P08684)

SMILES	target	test	test system	conditions	endpoint	value
Cc1cc(N2CCNCC2)nc2ccccc12	CHRM1	ligand displacement, radioligand	–	cell membranes	Ki	> 31.6 µM
COc1ccc(CCNC[C@H](O)c2ccc(O)cc2)cc1OC	Beta-3 adrenergic receptor (ADRB3, Homo sapiens, UniProt P13945)	cell-free assay	–	–	Ki	2.1 µM
COc1cc(C(=O)N2CC[C@@H](O)[C@@H](N)C2)cc2nc(-c3cc4ccccc4n3CC3CC3)n(C)c12	CHRM1	calcium signal, agonist	–	–	EC50	5.01 µM
CC(=O)N[C@@H](CC(C)C)C(=O)N[C@H](C(=O)N[C@@H](Cc1ccccc1)C(=O)N[C@@]1(C)CCCC=CCCC[C@@](C)(C(=O)N[C@@H](CCC(N)=O)C(=O)N[C@@H](CC(C)C)C(=O)N[C@H](C(=O)N[C@@H](CO)C(N)=O)[C@@H](C)O)NC(=O)[C@H](Cc2c[nH]c3ccccc23)NC(=O)[C@H](Cc2ccc(O)cc2)NC(=O)[C@H](CCC(=O)O)NC1=O)[C@@H](C)O	MDM2	ligand displacement, FP	–	–	IC50	0.049 µM
CC[C@H](C)[C@H](NC(=O)[C@H](CCCNC(=N)N)NC(=O)[C@H](CCCCN)NC(=O)[C@@H]1CCCN1C(=O)[C@@H](N)CC(C)C)C(=O)N[C@@H](C)C(=O)O	N-terminal Xaa-Pro-Lys N-methyltransferase 1 (Homo sapiens, UniProt Q9BV86)	binding, ITC	–	pH 7.5	Kd	48 µM
N#Cc1c(N)nc(SCC(N)=O)c(C#N)c1-c1ccc(OCC2CC2)cc1	Adenosine receptor A2b (ADORA2B, Homo sapiens, UniProt P29275)	ligand displacement in cells, radioligand	–	–	IC50	0.785 µM
CC(C)C[C@H]1C(=O)N2CCC[C@H]2[C@]2(O)O[C@](NC(=O)[C@@H]3C=C4c5cccc6[nH]cc(c56)C[C@H]4N(C)C3)(C(C)C)C(=O)N12	Solute carrier organic anion transporter family member 1B1 (SLCO1B1, Homo sapiens, UniProt Q9Y6L6)	transporter uptake, inhibitor, fluorescence	CHO	30 min, pH 7.4	IC50	0.8 µM
CCc1cc(/C(C)=N/OCc2ccc(C3CCCCC3)c(C(F)(F)F)c2)ccc1CN1CC(C(=O)O)C1	CYP3A4	enzyme activity, inhibitor	human, liver microsomes	20 min, midazolam probe	IC50	> 1.1 µM
N#CC(CCN1CCC(N)CC1)(c1ccccc1)c1ccccc1	Potassium voltage-gated channel subfamily A member 3 (Kcna3, Mus musculus, UniProt P16390)	ion current, inhibitor, patch clamp	–	–	IC50	> 100 µM
O=P(O)(O)C(CCCc1cccc(Oc2ccccc2)c1)S(=O)(=O)O (stereo not shown)	4,4'-diapophytoene synthase (Staphylococcus aureus, UniProt A9JQL9)	enzyme activity, inhibitor	–	–	Ki	0.02 µM
O=C(O)c1ccccc1-c1c2cc(Br)c(=O)cc-2oc2[c]([Hg+])c(O)c(Br)cc12	Papain (Carica papaya, UniProt P00784)	binding, ITC	–	–	Kd	~39000 µM
N#C[C@H](C[C@@H]1CCCNC1=O)NC(=O)[C@H](CC1CC1)NC(=O)c1cc2cccc(Cl)c2[nH]1	CYP3A4	enzyme activity, inhibitor	human, liver microsomes	midazolam probe	IC50	69.4 µM
CC(C)[C@@H]1NC(=O)[C@H](CO)NC(=O)[C@H](CO)NC(=O)[C@H](CO)N(C)C(=O)[C@H](CC(=O)O)NC(=O)[C@H](CO)NC(=O)[C@H](Cc2ccccc2)NC(=O)CSC[C@@H](C(=O)NCC(N)=O)NC(=O)[C@H](CC(N)=O)NC(=O)[C@H](CCCNC(=N)N)NC(=O)[C@H](C)NC(=O)[C@H](Cc2ccc(-c3ccccc3)cc2)NC(=O)[C@H](CC(N)=O)NC(=O)[C@@H]2CCCN2C1=O	MDM2	ligand displacement, TR-FRET	–	–	Ki	> 8.06 µM
CC(C)C[C@H](NC(=O)[C@H](Cc1ccccc1)NC(=O)c1cnccn1)B(O)O	Lysosomal Pro-X carboxypeptidase (PRCP, Homo sapiens, UniProt P42785)	enzyme activity, inhibitor	–	–	IC50	12.4 µM
N[C@@H](C[C@]1(C(=O)O)C[C@H]2OC[C@@H](O)[C@@H](O)[C@H]2O1)C(=O)O	Glutamate receptor ionotropic, kainate 3 (Rattus norvegicus, UniProt P42264, T520A)	ligand displacement, radioligand	–	–	Ki	1.4 µM
N[C@@H](CCP(=O)(O)O)C(=O)O	Metabotropic glutamate receptor 8 (Grm8, Rattus norvegicus, UniProt P70579)	calcium signal, agonist	–	–	EC50	0.0589 µM
